Laboratory results reported in ChEMBL document CHEMBL3352689 (J Med Chem, 2014).
Values after ≈ are worked out from the molar mass of the structure shown.

Tests used:
[1] = target: Voltage-gated inwardly rectifying potassium channel KCNH2 (Homo sapiens, UniProt Q12809); test: Inhibition of human ERG
[2] = target: Disintegrin and metalloproteinase domain-containing protein 17 (Homo sapiens, UniProt P78536); test: Inhibition of human recombinant TACE using Cy3-PLAQAV(Cy5Q-L-2,3-diaminopropionic acid)-RSSSRNH2 as substrate after 40 mins by spectrofluorimetry
[3] = target: Stromelysin-2 (Homo sapiens, UniProt P09238); test: Inhibition of human recombinant MMP10 using Cy3-PLGLK(Cy5Q)AR-NH2 as substrate after 40 mins by spectrofluorimetry
[4] = Solubility of the compound in Britton-Robinson buffer at pH 7; assay type: physicochemical
[5] = target: Neutrophil collagenase (Homo sapiens, UniProt P22894); test: Inhibition of human recombinant MMP8 using Cy3-PLGLK(Cy5Q)AR-NH2 as substrate after 40 mins by spectrofluorimetry
[6] = target: T1, Interstitial collagenase (Homo sapiens, UniProt P03956); test: Inhibition of human recombinant MMP1 using Cy3-PLGLK(Cy5Q)AR-NH2 as substrate after 40 mins by spectrofluorimetry
T1 sequence (P03956 whole entry): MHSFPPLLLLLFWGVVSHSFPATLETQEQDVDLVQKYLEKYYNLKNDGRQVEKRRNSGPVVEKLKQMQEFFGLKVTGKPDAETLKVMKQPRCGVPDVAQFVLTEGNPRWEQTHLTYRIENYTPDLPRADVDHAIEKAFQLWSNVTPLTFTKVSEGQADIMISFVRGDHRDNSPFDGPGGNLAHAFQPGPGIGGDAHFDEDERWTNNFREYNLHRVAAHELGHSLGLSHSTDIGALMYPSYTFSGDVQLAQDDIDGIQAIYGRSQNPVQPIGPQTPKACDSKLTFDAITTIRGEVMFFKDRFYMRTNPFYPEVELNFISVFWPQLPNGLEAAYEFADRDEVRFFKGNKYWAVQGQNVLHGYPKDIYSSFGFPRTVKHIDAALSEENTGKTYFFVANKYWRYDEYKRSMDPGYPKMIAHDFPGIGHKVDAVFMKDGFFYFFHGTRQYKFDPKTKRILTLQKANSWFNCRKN
Outline: (§1)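 Human recombinant pro-enzymes were activated with 1 mM APMA at 37 °C, for 2 h (MMP-1) or 18 h (MMP-3). Reactions were stopped with EDTA and read at […] nm. Activity was scaled to no-inhibitor and EDTA controls, and IC50 obtained by iterative fitting.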

[7] = target: 72 kDa type IV collagenase (Homo sapiens, UniProt P08253); test: Inhibition of human recombinant MMP2 using Cy3-PLGLK(Cy5Q)AR-NH2 as substrate after 40 mins by spectrofluorimetry
[8] = target: Matrix metalloproteinase-14 (Homo sapiens, UniProt P50281); test: Inhibition of human recombinant GST-tagged MMP14 using Cy3-PLGLK(Cy5Q)AR-NH2 as substrate after 40 mins by spectrofluorimetry
[9] = Apparent permeability in human Caco2 cells; assay type: ADME, cell-based; conditions: Caco-2
[10] = target: Collagenase 3 (Homo sapiens, UniProt P45452); test: Inhibition of human recombinant MMP13 using Cy3-PLGLK(Cy5Q)AR-NH2 as substrate after 40 mins by spectrofluorimetry
[11] = target: Stromelysin-1 (Homo sapiens, UniProt P08254); test: Inhibition of human recombinant MMP3 using Cy3-PLGLK(Cy5Q)AR-NH2 as substrate after 40 mins by spectrofluorimetry; outline: as §1
[12] = target: T2, Matrilysin (Homo sapiens, UniProt P09237); test: Inhibition of human recombinant MMP7 using Cy3-PLGLK(Cy5Q)AR-NH2 as substrate after 40 mins by spectrofluorimetry
T2 sequence (P09237 whole entry): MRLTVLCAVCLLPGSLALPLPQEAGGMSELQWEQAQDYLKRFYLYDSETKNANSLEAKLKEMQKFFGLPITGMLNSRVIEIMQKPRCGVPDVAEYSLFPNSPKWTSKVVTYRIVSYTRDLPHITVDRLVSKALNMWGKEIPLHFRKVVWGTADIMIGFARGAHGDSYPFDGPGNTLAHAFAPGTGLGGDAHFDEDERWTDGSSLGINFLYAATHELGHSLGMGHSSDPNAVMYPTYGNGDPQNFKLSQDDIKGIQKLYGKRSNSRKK

[13] = Solubility of the compound in water; assay type: physicochemical; conditions: buffer
[14] = system: Liver microsome; test: Metabolic stability in rat liver microsomes; assay type: ADME
Outline: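 The free acid was incubated with hepatic microsomes of each species. Stability is reported as clearance in μL/min/mg microsomal protein.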

[15] = target: Matrix metalloproteinase-9 (Homo sapiens, UniProt P14780); test: Inhibition of human recombinant MMP9 using Cy3-PLGLK(Cy5Q)AR-NH2 as substrate after 40 mins by spectrofluorimetry
[16] = system: Rattus norvegicus; test: Intrinsic clearance in iv dosed rat; assay type: ADME, organism-based; conditions: in vivo
[17] = Inhibition of cytochrome P450 (unknown origin); assay type: ADME; conditions: human

Chain of Stromelysin-1 (P08254 whole entry): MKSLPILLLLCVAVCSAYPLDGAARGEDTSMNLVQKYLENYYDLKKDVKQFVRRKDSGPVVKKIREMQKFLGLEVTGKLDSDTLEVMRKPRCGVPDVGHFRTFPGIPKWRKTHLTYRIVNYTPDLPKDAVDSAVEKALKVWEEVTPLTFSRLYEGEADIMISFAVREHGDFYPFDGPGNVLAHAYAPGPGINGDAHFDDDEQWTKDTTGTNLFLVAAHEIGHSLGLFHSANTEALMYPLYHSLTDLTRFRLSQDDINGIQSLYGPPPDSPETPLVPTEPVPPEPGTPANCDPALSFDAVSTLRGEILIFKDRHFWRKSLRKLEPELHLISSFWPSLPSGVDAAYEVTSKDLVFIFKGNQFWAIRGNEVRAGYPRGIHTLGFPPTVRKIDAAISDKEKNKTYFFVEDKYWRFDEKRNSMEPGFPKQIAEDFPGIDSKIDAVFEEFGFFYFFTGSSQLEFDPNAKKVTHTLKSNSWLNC
Chain of Neutrophil collagenase (P22894 whole entry): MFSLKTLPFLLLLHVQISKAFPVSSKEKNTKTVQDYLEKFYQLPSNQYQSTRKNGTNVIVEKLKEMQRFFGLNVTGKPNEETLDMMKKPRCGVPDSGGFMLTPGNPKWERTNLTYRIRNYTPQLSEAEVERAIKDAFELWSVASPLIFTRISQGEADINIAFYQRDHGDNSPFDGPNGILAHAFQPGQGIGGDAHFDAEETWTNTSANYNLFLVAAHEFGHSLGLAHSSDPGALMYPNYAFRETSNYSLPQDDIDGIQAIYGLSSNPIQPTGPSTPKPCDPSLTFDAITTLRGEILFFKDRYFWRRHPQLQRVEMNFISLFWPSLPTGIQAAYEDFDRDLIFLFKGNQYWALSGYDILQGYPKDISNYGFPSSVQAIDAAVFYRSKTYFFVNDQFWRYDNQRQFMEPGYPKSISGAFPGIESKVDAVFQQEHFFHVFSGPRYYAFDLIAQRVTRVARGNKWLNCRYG
Chain of 72 kDa type IV collagenase (P08253 whole entry): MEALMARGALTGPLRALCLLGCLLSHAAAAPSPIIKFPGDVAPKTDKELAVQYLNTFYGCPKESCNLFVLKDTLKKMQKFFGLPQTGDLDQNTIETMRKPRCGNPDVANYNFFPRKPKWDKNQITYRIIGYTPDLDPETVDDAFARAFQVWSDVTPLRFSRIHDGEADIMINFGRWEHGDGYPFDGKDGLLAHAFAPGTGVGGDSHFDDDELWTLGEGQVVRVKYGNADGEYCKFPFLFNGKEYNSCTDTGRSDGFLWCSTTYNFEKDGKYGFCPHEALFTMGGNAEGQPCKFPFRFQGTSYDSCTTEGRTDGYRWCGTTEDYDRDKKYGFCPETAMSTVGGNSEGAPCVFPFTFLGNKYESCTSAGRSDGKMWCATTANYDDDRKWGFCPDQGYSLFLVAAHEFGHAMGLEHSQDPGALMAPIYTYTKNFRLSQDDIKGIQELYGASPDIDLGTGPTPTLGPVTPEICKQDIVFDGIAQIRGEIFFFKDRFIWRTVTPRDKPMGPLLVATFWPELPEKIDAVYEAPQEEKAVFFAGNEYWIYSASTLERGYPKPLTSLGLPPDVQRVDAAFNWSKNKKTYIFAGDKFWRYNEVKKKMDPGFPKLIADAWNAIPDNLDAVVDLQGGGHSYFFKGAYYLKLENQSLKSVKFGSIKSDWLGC
Chain of Disintegrin and metalloproteinase domain-containing protein 17 (P78536 whole entry, the tested form may be a part): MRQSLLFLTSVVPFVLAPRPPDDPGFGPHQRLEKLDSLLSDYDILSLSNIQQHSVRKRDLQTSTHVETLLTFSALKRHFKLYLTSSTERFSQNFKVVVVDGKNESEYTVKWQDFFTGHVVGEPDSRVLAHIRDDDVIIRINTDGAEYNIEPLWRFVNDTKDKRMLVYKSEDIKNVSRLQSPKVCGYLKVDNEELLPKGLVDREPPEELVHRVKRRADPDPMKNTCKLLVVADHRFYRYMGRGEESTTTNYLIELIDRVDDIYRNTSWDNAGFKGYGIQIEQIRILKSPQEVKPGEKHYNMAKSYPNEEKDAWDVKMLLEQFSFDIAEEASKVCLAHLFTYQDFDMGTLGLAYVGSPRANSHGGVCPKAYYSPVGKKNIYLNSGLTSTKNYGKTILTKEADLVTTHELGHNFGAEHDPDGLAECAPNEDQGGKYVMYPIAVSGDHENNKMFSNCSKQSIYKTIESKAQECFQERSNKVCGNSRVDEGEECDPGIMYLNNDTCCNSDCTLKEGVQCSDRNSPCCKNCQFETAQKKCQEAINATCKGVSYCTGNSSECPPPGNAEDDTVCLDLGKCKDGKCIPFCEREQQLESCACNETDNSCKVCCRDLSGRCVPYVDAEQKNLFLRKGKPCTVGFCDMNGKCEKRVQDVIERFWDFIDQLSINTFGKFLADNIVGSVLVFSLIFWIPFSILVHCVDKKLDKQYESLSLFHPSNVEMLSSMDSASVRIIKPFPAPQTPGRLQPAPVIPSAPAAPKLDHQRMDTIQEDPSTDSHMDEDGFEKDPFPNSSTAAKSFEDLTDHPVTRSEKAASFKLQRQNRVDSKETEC
Chain of Matrix metalloproteinase-9 (P14780 whole entry): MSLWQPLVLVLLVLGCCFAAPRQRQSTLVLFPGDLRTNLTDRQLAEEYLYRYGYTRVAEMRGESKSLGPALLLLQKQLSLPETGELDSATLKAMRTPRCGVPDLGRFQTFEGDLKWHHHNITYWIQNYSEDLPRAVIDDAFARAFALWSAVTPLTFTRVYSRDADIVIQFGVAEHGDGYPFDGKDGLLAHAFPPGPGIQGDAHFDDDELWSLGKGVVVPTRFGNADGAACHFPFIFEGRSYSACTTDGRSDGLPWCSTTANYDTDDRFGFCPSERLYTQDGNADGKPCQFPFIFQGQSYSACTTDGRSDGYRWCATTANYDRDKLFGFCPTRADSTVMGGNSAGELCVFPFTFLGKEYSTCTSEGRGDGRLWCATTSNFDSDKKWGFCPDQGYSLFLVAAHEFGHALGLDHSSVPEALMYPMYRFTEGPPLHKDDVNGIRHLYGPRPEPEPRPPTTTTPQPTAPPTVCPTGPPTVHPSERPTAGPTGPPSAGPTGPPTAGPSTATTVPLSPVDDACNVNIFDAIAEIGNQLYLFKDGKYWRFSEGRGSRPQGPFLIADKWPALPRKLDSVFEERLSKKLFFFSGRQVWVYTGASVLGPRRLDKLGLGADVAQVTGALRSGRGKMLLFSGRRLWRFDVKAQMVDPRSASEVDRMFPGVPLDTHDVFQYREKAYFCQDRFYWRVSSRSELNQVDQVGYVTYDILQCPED
Chain of Stromelysin-2 (P09238 whole entry): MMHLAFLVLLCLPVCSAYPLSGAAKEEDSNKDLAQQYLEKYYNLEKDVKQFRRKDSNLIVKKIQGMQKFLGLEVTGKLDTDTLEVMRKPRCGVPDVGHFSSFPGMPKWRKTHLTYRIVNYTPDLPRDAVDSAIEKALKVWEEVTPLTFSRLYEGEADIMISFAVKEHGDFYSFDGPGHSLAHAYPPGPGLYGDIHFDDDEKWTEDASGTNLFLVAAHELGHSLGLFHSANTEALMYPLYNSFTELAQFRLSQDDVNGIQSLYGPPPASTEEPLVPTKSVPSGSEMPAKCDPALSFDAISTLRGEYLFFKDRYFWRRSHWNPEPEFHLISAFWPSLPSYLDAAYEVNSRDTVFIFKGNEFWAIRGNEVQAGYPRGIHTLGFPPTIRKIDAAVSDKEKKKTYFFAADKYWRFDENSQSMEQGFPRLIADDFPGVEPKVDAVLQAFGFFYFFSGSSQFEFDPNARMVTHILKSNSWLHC
Chain of Voltage-gated inwardly rectifying potassium channel KCNH2 (Q12809 whole entry, the tested form may be a part): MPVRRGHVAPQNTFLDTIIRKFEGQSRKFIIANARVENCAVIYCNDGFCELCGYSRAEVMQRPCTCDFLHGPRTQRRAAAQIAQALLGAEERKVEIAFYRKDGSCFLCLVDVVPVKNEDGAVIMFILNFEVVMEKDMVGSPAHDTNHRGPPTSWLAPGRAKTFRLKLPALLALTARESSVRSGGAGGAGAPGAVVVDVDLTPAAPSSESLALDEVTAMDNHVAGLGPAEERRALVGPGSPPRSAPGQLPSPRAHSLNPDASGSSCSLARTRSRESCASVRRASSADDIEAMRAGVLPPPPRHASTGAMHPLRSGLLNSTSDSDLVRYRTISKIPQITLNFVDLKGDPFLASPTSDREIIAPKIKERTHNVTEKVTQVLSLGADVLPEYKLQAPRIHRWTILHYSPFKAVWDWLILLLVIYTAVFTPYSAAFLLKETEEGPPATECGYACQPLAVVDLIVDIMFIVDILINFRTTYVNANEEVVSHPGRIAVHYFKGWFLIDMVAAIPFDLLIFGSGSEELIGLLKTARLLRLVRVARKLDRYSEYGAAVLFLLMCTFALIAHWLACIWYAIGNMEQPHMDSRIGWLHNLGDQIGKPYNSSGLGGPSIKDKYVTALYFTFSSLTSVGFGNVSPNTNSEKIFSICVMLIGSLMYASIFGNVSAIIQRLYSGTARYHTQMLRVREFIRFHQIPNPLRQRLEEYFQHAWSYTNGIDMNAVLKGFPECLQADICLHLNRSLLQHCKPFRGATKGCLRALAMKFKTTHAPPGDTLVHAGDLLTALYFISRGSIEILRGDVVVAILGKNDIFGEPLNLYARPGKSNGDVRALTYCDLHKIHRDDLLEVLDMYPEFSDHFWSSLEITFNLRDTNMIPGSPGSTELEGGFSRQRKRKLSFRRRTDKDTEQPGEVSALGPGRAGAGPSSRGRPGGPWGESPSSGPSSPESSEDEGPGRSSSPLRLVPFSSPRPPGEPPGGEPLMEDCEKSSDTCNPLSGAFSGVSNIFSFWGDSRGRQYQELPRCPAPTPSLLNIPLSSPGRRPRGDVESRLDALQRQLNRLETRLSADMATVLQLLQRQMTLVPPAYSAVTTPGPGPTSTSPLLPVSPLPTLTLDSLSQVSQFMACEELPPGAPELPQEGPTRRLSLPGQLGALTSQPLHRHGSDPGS

IC50 [2]: > 10 µM
IC50 [3]: 0.16 µM
solubility [4]: 0.7 µg/mL (≈ 1.42 µM)
IC50 [5]: 0.72 µM
IC50 [6]: > 10 µM
IC50 [7]: 5.3 µM
IC50 [8]: > 10 µM
Papp [9]: 4.77 ×10⁻⁶ cm/s
IC50 [10]: 3.9 pM
IC50 [11]: 4 µM
IC50 [12]: > 10 µM
solubility [13]: Insoluble
Microsomal clearance [14]: 70 µL/min/mg
IC50 [15]: > 10 µM
CL [16]: 28.3 mL/min/kg
inhibition (INH) [17]: Not Active
Compound: COc1cccc(CNC(=O)c2nc3ccc(F)c(OCCc4ccc(C(=O)O)cc4)c3c(=O)[nH]2)c1
inhibition (INH) [1]: Not Active
